Source: PMC9073044 (Saudi Journal of Biological Sciences, 2021)
Where a name gives a salt, the structure may show the parent alone. Blank lines part the entries; values can stand above or below the compound they belong to.

Columns and labels:
[1] = Caco-2 cells monolayer transport study; type: in vitro ADME; settings: human
Procedure, shortened: (§1)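 Caco-2 cells seeded at 1 × 10^5/cm2 on 0.33 cm2 transwell inserts and grown 21 days in DMEM with 20% FBS; TEER >300 Ω•cm2. Monolayers were preincubated 30 min in 37 ℃ HBSS with 10 mM HEPES. Test compound at 12, 120 and 1200 μg/mL was run bidirectionally, ± GF120918, for 2 h. […] Lucifer yellow (20 μg/mL, AP→BL, fluorescence) checked tight junctions.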

[2] = ref Du et al., 2019, Yuen et al., 1995; cited from earlier work
rats intestine = test: In-situ single-pass intestinal perfusion; type: in vivo, SD rats
human DNA polymerase = settings: ref Reis et al., 2013; cited from earlier work
Caco-2 cells monolayer = Caco-2 cells monolayer transport study; type: in vitro ADME
Procedure, shortened: as §1

Caco-2 cells = test: Cytotoxicity by MTT assay; type: cell-based; settings: lamivudine 12, 120 and 1200 μg/mL, 24 h
Procedure, shortened: (§2)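 MTT assay: Caco-2 cells seeded at 5 × 10^3 per well in 96-well plates and incubated 24 h. Medium was replaced with test compound (12, 120 or 1200 μg/mL) for 24 h. MTT was then added for 4 h, the supernatant removed, formazan dissolved in DMSO, and absorbance read at 630 nm.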

[3] = Cytotoxicity by MTT assay; type: cell-based; settings: human, Caco-2 cells
Procedure, shortened: as §2

[4] = Caco-2, with GF120918 (elacridar), 10 μM

Peff (rats intestine; control drugs, perfusion concentration 120 μg/mL, mean ± SD, n = 6): 6.13 ± 2.49 ×10^-5 cm/s | Papp A→B at 2 h ([1]; Caco-2): 16 ± 0.652 ×10⁻⁶ cm/s
Compound: COCCc1ccc(OCC(O)CNC(C)C)cc1 (stereo not shown) [Metoprolol tartrate]

%lucifer yellow (Caco-2 cells monolayer; lucifer yellow 20 μg/mL, AP-BL, without GF120918, 2 h): 0.81 ± 0.03%
Compound: Lucifer yellow

The next lines start with the compound.

Compound: Nc1nc2c(ncn2COCCO)c(=O)[nH]1 [Acyclovir]
Papp A→B at 2 h ([1]; Caco-2): 0.081 ± 0.011 ×10⁻⁶ cm/s

Compound: C[C@H]1O[C@@H](O[C@H]2[C@@H](O)C[C@H](O[C@H]3[C@@H](O)C[C@H](O[C@H]4CC[C@@]5(C)[C@H](CC[C@@H]6[C@@H]5C[C@@H](O)[C@]5(C)[C@@H](C7=CC(=O)OC7)CC[C@]65O)C4)O[C@@H]3C)O[C@@H]2C)C[C@H](O)[C@@H]1O [Digoxin]
Papp A→B at 2 h ([1]; Caco-2): 0.09 ± 0.005 ×10⁻⁶ cm/s | Papp B→A at 2 h, 30 μg/mL ([1]; Caco-2): 11.9 ± 0.312 ×10⁻⁶ cm/s | efflux ratio at 2 h, 30 μg/mL ([1]; Caco-2): 133 | Papp A→B at 2 h, 30 μg/mL [1, 4]: 3.59 ± 0.128 ×10⁻⁶ cm/s | Papp B→A at 2 h, 30 μg/mL [1, 4]: 5.15 ± 0.058 ×10⁻⁶ cm/s | efflux ratio at 2 h, 30 μg/mL [1, 4]: 1.43

Compound: Nc1ccn([C@@H]2CS[C@H](CO)O2)c(=O)n1 [Lamivudine]
bioavailability [2]: exceed 80% | permeability in BCS (rats intestine; from Peff in SPIP): moderate permeability | affinity in human DNA polymerase (human DNA polymerase): low affinity | permeability in BCS (Caco-2 cells monolayer; from Papp on Caco-2 cells monolayer, between high- and low-permeability controls): moderate-permeability | Papp A→B at 2 h, 12 μg/mL ([1]; Caco-2): 0.296 ± 0.005 ×10⁻⁶ cm/s | Papp A→B at 2 h, 120 μg/mL ([1]; Caco-2): 0.297 ± 0.015 ×10⁻⁶ cm/s | Papp A→B at 2 h, 1200 μg/mL ([1]; Caco-2): 0.285 ± 0.011 ×10⁻⁶ cm/s | Papp B→A at 2 h, 12 μg/mL ([1]; Caco-2): 0.788 ± 0.044 ×10⁻⁶ cm/s | Papp B→A at 2 h, 120 μg/mL ([1]; Caco-2): 0.77 ± 0.027 ×10⁻⁶ cm/s | Papp B→A at 2 h, 1200 μg/mL ([1]; Caco-2): 0.737 ± 0.009 ×10⁻⁶ cm/s | Papp A→B at 2 h, 12 μg/mL [1, 4]: 0.307 ± 0.008 ×10⁻⁶ cm/s | Papp A→B at 2 h, 120 μg/mL [1, 4]: 0.322 ± 0.007 ×10⁻⁶ cm/s | Papp A→B at 2 h, 1200 μg/mL [1, 4]: 0.293 ± 0.004 ×10⁻⁶ cm/s | Papp B→A at 2 h, 12 μg/mL [1, 4]: 0.548 ± 0.011 ×10⁻⁶ cm/s | Papp B→A at 2 h, 120 μg/mL [1, 4]: 0.519 ± 0.008 ×10⁻⁶ cm/s | Papp B→A at 2 h, 1200 μg/mL [1, 4]: 0.531 ± 0.012 ×10⁻⁶ cm/s | growth ability of Caco-2 cells (Caco-2 cells): did not significantly affect | viability at 24 h, 1200 μg/mL [3]: > 80%
